Results as given in ChEMBL document CHEMBL4020727, “Synthesis and biological evaluation of largazole zinc-binding group analogs” (Bioorg Med Chem, 2017).

Columns and labels:
[1] = molecular target: Histone deacetylase 3/Nuclear receptor corepressor 2 (HDAC3/NCoR2) (Homo sapiens, UniProt O15379); assay: Inhibition of full length human C-terminal His-tagged HDAC3/N-terminal GST-tagged NCOR2 (395 to 489 residues) expressed in baculovirus infected Sf9 insect cells using BPS HDAC substrate 3 after 30 mins by fluorescence assay
In short: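 Run by a contract lab. Compound incubated with HDAC enzyme, substrate, bovine serum albumin and HDAC buffer in duplicate for 30 min at 37 °C. Activity taken as (F−Fb)/(Ft−Fb) against blank and solvent control wells; IC50 from curve fitting.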

Homo sapiens [2] = species: Homo sapiens; assay: Inhibition of class 1 HDAC in human HCT116 cells assessed as hyperacetylation of histone H3 (Lys9/14) measured at 8 hrs post treatment by immunoblot analysis; format: cell-based
In short: (§1)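 Cells in DMEM/10% FBS; 4 × 10^5 cells seeded in 60-mm dishes overnight, then treated for 8 h with 0–10 μM (final) compound or vehicle (1% EtOH). Whole-cell lysates loaded at equal protein (BCA), run on SDS-PAGE, blotted to PVDF and probed with anti-acetyl histone H3 (Lys9/14); β-actin also probed. Chemiluminescent detection.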

[3] = molecular target: T1, Polyamine deacetylase HDAC10 (Homo sapiens, UniProt Q969S8); assay: Inhibition of N-terminal GST-tagged/C-terminal His-tagged human HDAC10 (1 to 481 residues) expressed in baculovirus infected Sf9 insect cells using BPS HDAC substrate 3 after 30 mins by fluorescence assay
T1 sequence (Q969S8 whole entry): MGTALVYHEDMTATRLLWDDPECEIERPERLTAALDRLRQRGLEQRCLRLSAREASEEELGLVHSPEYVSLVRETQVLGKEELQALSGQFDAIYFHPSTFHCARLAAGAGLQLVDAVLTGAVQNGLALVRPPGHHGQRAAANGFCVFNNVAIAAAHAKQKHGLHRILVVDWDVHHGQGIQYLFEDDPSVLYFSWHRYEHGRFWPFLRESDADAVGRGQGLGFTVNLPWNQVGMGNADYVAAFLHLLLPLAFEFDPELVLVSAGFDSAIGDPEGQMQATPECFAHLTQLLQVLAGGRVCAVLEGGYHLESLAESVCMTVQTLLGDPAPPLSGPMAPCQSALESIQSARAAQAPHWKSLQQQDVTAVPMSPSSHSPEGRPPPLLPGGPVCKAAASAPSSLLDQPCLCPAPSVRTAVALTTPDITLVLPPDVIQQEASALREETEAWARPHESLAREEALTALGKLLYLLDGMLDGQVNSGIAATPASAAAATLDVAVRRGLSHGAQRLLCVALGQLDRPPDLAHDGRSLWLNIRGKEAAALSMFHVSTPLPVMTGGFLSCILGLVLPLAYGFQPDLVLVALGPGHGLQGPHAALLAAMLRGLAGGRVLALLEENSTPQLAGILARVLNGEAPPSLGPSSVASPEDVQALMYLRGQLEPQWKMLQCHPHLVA
In short: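 Run by a contract lab. Compound incubated with HDAC enzyme, HDAC substrate, BSA and HDAC buffer, in duplicate, at 37 °C for 30 min. Quenched with HDAC developer, then 15 min at room temperature. Fluorescence read at ex 360/em 460 nm. Percent activity = (F−Fb)/(Ft−Fb), using blank and solvent-control wells. IC50 from curve fitting.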

Histone deacetylase 1 = Histone deacetylase 1 (Homo sapiens, UniProt Q13547); assay: Inhibition of recombinant full length C-terminal His/FLAG-tagged human HDAC1 expressed in baculovirus infected Sf9 insect cells using BPS HDAC substrate 3 after 30 mins by fluorescence assay
In short: (§2)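 Run by a contract lab. Compound incubated with HDAC enzyme, HDAC substrate, BSA and HDAC buffer, in duplicate, at 37 °C for 30 min. Quenched with HDAC developer, then 15 min at room temperature. Percent activity = (F−Fb)/(Ft−Fb), using blank and solvent-control wells. IC50 from curve fitting.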

Histone deacetylase 8 = molecular target: T2, Histone deacetylase 8 (Homo sapiens, UniProt Q9BY41); assay: Inhibition of full length C-terminal His-tagged human HDAC8 expressed in baculovirus infected Sf9 insect cells using BPS HDAC class 2a substrate after 30 mins by fluorescence assay; in short: as §2
T2 sequence (Q9BY41 whole entry): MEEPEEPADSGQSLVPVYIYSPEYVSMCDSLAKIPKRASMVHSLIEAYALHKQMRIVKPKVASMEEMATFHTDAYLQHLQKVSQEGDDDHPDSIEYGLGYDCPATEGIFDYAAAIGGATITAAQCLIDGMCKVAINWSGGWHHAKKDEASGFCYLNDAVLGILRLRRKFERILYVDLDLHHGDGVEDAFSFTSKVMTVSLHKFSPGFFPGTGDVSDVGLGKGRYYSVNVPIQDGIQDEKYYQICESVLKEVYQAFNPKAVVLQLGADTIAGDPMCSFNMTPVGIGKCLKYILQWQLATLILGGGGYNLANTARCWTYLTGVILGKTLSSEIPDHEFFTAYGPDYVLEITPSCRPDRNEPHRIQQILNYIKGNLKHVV

Homo sapiens [4] = species: Homo sapiens; assay: Inhibition of class 1 HDAC in human MDA-MB-231 cells assessed as hyperacetylation of histone H3 (Lys9/14) measured at 8 hrs post treatment by immunoblot analysis; format: cell-based; in short: as §1
Histone deacetylase 2 = Histone deacetylase 2 (Homo sapiens, UniProt Q92769); assay: Inhibition of full length C-terminal FLAG-tagged human HDAC2 expressed in baculovirus infected Sf9 insect cells using BPS HDAC substrate 3 after 30 mins by fluorescence assay; in short: as §2
MDA-MB-231 = assay: Cytotoxicity against human MDA-MB-231 cells assessed as reduction in cell viability after 48 hrs by MTT assay; format: functional, cell-based; conditions: MDA-MB-231, 48 h
In short: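 Cells grown in DMEM with 10% FBS, 37 °C, 5% CO2; 1 × 10^4 cells per well plated and left 24 h, then exposed to a range of compound concentrations or vehicle (1% EtOH) for 48 h. Viability read by MTT.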

Histone deacetylase 1, sequence (Q13547 whole entry): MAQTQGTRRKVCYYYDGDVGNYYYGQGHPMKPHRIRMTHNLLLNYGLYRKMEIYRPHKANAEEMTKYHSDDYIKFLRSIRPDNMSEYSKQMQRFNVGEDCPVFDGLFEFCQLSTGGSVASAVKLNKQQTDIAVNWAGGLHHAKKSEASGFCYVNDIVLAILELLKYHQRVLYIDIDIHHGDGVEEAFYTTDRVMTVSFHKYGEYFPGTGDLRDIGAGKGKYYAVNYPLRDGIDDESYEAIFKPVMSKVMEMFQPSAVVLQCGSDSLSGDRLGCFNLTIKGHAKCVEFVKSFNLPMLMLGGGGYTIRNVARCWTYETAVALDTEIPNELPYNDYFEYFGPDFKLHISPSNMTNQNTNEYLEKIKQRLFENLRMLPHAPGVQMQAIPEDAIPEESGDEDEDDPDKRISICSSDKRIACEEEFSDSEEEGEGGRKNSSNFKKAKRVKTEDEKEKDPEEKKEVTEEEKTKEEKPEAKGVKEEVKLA
Histone deacetylase 3/Nuclear receptor corepressor 2 (HDAC3/NCoR2), sequence (O15379 whole entry, the tested form may be a part): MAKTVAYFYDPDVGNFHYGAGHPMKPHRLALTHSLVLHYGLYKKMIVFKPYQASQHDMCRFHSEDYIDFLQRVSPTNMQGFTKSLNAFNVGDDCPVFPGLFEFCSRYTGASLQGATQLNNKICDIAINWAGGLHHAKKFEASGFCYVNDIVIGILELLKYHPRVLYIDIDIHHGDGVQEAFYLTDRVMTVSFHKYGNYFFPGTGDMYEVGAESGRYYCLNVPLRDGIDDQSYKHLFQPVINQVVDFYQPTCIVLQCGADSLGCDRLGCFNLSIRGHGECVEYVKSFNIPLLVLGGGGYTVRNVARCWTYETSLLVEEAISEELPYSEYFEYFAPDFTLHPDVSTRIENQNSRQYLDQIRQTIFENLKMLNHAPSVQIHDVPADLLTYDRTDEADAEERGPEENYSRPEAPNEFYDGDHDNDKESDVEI
Histone deacetylase 3/Nuclear receptor corepressor 2 (HDAC3/NCoR2), sequence (Q9Y618 whole entry, further chain, the tested form may be a part): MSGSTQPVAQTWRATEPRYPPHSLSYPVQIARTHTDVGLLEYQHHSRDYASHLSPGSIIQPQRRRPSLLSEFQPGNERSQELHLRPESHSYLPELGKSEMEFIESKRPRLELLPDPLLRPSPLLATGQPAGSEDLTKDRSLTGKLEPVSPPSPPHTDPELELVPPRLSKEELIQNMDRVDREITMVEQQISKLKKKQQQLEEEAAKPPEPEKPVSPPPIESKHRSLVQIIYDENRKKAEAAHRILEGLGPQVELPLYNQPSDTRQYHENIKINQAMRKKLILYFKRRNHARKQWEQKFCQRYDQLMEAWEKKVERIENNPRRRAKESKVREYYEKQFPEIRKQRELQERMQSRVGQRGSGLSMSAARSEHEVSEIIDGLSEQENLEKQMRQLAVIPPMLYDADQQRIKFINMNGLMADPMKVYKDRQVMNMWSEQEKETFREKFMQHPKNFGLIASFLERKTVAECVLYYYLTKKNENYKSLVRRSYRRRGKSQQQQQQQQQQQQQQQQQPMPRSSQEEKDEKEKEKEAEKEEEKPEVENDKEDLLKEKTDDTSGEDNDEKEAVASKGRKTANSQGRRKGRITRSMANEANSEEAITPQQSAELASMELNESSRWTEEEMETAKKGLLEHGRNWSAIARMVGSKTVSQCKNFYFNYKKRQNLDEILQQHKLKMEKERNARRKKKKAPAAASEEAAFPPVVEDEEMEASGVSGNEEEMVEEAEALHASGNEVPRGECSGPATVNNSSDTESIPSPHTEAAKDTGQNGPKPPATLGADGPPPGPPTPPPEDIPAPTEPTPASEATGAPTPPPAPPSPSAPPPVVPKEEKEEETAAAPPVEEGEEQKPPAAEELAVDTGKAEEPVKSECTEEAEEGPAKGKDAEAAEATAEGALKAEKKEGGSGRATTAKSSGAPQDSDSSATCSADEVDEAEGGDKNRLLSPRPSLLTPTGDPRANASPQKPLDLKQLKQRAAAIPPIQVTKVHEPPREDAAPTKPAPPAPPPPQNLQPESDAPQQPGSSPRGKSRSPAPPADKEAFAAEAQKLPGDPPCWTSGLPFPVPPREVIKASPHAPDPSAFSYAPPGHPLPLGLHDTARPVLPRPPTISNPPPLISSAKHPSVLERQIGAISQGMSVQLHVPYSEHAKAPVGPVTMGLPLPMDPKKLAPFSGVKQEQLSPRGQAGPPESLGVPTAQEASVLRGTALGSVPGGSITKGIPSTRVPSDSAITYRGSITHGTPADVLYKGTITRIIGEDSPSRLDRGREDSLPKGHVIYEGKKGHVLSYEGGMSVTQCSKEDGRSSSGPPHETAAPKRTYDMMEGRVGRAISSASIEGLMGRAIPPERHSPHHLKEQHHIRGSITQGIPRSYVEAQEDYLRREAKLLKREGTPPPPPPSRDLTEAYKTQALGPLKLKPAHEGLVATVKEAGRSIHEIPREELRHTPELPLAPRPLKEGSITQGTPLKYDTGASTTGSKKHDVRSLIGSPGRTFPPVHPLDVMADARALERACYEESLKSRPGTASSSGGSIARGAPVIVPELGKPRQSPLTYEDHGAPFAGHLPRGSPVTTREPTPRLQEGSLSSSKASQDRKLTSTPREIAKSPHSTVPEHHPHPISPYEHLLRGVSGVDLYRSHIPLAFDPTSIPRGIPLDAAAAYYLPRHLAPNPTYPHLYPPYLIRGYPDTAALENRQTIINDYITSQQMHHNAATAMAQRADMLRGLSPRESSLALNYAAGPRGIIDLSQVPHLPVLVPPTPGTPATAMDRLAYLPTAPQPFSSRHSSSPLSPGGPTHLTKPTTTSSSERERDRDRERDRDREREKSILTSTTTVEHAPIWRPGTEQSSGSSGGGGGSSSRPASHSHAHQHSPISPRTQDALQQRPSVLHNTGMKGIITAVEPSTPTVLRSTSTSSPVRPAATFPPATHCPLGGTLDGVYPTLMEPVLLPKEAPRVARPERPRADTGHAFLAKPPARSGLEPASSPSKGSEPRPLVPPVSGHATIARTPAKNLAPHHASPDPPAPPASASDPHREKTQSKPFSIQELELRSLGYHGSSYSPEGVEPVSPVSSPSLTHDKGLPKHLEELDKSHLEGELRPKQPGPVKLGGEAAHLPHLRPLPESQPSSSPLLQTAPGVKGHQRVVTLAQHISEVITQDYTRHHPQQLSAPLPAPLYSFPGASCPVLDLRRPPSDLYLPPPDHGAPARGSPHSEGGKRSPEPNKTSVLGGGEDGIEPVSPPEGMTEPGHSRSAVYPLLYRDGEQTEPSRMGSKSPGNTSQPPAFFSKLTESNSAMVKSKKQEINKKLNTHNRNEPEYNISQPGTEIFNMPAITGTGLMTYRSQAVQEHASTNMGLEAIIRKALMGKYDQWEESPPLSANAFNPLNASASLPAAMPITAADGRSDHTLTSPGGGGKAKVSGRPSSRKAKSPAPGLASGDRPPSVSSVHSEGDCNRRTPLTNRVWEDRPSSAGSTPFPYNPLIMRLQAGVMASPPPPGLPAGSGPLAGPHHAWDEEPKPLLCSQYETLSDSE
Histone deacetylase 2, sequence (Q92769 whole entry): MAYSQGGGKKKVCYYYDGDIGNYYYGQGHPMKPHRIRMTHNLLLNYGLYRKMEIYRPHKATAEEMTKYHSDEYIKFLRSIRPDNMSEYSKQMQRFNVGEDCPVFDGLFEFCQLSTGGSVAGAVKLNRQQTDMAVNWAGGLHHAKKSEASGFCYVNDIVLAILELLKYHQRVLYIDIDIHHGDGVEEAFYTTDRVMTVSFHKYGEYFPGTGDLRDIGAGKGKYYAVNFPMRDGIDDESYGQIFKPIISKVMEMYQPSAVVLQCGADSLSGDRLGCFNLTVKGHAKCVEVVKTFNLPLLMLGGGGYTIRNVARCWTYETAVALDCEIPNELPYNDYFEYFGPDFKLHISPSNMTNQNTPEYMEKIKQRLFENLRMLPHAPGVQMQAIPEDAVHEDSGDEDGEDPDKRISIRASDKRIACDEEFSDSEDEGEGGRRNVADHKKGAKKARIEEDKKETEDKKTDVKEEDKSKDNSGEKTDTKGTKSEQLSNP

| Structure (SMILES) | IC50 [1] | inhibition (Homo sapiens [2]) | IC50 [3] | IC50 (Histone deacetylase 1) | IC50 (Histone deacetylase 8) | inhibition (Homo sapiens [4]) | IC50 (Histone deacetylase 2) | IC50 (MDA-MB-231) |
| --- | --- | --- | --- | --- | --- | --- | --- | --- |
| CC(C)[C@@H]1NC(=O)[C@]2(C)CSC(=N2)c2csc(n2)CNC(=O)C[C@@H](/C=C/CCC(=O)NO)OC1=O | 0.029 µM | Dose-dependent effect | 0.021 µM | 0.026 µM | 3.5 µM | Dose-dependent effect | 0.069 µM | 0.497 µM |
| CC(C)[C@@H]1NC(=O)[C@]2(C)CSC(=N2)c2csc(n2)CNC(=O)C[C@@H](/C=C/CCSCCS)OC1=O | 0.043 µM | Dose-dependent effect | 0.0036 µM | 0.04 µM | 9.6 µM | Dose-dependent effect | 0.09 µM | 0.48 µM |
